# Compounds with a hit are over-represented: about 2.1% of the library has one in this group of screens.
# Runt-CBFb FRET: inhibitors of human RUNX1 Runt domain binding to CBFb; Q01196+Q13951; Cerulean-Runt/Venus-CBFb FRET ratio 530/480, 1 h; inhibition, % at 20 µM; 0.46% of 220,000 active;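 active means inhibition over about 50% at 20 µM in the single-dose screen, limit read from the data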
# Target sequence (Q01196 whole entry, looked up, the tested form may be a part): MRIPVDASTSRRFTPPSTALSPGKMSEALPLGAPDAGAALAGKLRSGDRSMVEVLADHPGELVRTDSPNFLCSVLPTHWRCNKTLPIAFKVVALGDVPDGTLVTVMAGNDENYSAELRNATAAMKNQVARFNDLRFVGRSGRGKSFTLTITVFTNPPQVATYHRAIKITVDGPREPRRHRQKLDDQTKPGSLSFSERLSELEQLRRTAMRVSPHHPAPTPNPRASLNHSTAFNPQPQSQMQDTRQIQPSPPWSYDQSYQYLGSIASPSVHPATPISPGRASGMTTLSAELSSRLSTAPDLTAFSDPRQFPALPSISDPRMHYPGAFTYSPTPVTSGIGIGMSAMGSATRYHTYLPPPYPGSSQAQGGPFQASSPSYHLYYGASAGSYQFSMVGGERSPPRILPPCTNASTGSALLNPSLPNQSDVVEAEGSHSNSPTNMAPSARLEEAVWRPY
# Target sequence (Q13951 whole entry, looked up, the tested form may be a part): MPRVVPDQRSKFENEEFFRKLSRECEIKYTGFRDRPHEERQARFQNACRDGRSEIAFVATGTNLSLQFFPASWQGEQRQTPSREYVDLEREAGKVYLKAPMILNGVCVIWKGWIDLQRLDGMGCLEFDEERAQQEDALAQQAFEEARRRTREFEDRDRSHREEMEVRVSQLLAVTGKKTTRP
#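 Measured by: fluorescence energy transfer, 422 nm excitation, 530/480 nm emission; Assay system: Cerulean-Runt domain; Medium: Tris pH 7.5 buffer with BSA; Measure: loss of energy transfer signal; Controls: 5 µM unlabeled CBFb as full-inhibition high control; Incubation: protein complex preformed 1 h, compound exposure 1 h, room temperature, dark.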
# Runt-SMMHC FRET: inhibitors of human RUNX1 Runt domain binding to CBFb-SMMHC; Q01196+Q13951; Cerulean-Runt/Venus-CBFb-SMMHC FRET ratio 530/480, 1 h; inhibition, % at 20 µM; 0.74% of 220,000 active; AID 1434;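 active means mean inhibition across duplicate retests at 20 µM reaching about 50%, limit read from the data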;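 further: inhibitors lower the FRET ratio by blocking Runt binding to CBFb-SMMHC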
# p97 ATPase inh: human p97 ATPase inhibition. recombinant p97 ATPase, Kinase-Glo ATP luminescence, 3 h. P55072. inhibition, % at 8 µM. AID 1481. 0.42% of 220,000 active; in the data active means inhibition above about 15%
# RanGTP-Imp inh: inhibitors of RanGTP-importin-beta interaction, primary screen, biochemical, FRET, CFP-Ran, YFP-importin-beta, homogeneous. 1.1% of 300,000 active. AID 2216. cell-free CFP-Ran/YFP-importin-beta FRET ratio. inhibition, % (test concentration not listed);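 active means more than half of the replicate wells show a fall in the fluorescence ratio signal beyond about 16%, limit read from the data, passing the limit was not always enough; inconclusive means exactly half of the replicate wells pass the set limit; inactive means fewer than half of replicates pass the limit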
# Tb hexokinase: T. brucei hexokinase 1 inhibition | recombinant TbHK1, G6PDH-coupled NADH A340 | inhibition, % at 10 µM | 0.11% of 220,000 active | AID 1430;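 active means inhibition of 50% or more in the single-dose primary screen; inactive means inhibition below 50%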
# Hck Nef HTS: human Hck-Nef kinase inhibition; P08631; Recombinant Hck-YEEI plus Nef, Z-Lyte FRET kinase assay; inhibition, % at 20 µM; 0.68% of 220,000 active; AID 463187;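 active means Hck-Nef kinase inhibition above about 50%, limit read from the data; inactive means inhibition below that limit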
# Runt-CBFb TRFRET: disrupts human RUNX1 Runt domain binding to CBFb; shares compounds with Runt-CBFb FRET; TR-FRET RUNX1 Runt domain-CBFb binding; inhibition, % at 20 µM; 20% of 480 active; AID 1502; in the data active means inhibition above about 40%
# A number is an active result; - = inactive; ? = inconclusive; . = not tested or not shown.
SMILES,Runt-CBFb FRET,Runt-SMMHC FRET,p97 ATPase inh,RanGTP-Imp inh,Tb hexokinase,Hck Nef HTS,Runt-CBFb TRFRET
COc1ccc(C(CCN2CCN(c3ccccc3)CC2)c2c(OC)cc(OC)c3c(-c4ccccc4)cc(=O)oc23)cc1 (stereo unspecified),55.2,-,.,-,-,-,-
CN1C(=O)c2cccc(NC(=O)CCc3ccccc3)c2C1=O,-,-,-,-,-,-,.
COc1cccc(CN(C)C(=O)c2[nH]c(C)c(C(C)=O)c2C)c1OC,.,.,.,-,.,.,.
CCCNC(=O)c1cc2nc(-c3ccccc3)cc(C(F)(F)F)n2n1,-,-,-,-,-,-,.
COCCNC(=O)CN(C)S(=O)(=O)c1ccc(Br)cc1,-,-,-,-,-,-,.
Cc1ccc(C2=Nc3ccccc3SC(c3cccc([N+](=O)[O-])c3)C2)cc1 (stereo unspecified),52.3,-,-,-,-,-,-
COc1cccc2cc(C(=O)N3CCN(C45CC6CC(CC(C6)C4)C5)CC3)c(=O)oc12,59.7,-,-,53.3,-,-,-
COc1ccc(C2CC(=O)N3CN(c4ccc(C)c(Cl)c4)CSC3=C2C#N)cc1OC (stereo unspecified),59.0,100.4,-,-,-,-,-
Clc1ccc(-c2nc3ccncc3[nH]2)cc1,59.2,-,-,?,-,-,-
N#C/C(=C\c1ccco1)C(=O)Nc1cccc2ncccc12,61.0,-,-,-,-,-,-
CCCS(=O)(=O)N1CCCC(C(=O)NCCCN(C)c2ccccc2)C1 (stereo unspecified),56.9,-,-,-,-,-,-
Cc1cc(C)nc(Sc2nc(Cl)nc(N(c3ccccc3)c3ccccc3)n2)n1,58.8,-,-,-,-,-,-
COc1ccccc1NC(=O)CN1CCC(C(=O)c2ccc(F)cc2)CC1,-,-,-,-,-,-,.
N#Cc1ccccc1OCC(=O)OCCCOC(=O)COc1ccccc1C#N,.,.,.,-,.,.,.
Cc1ccc(Cn2c(=N)c(C(=O)NCCN3CCOCC3)cc3c(=O)n4ccccc4nc32)cc1,.,.,.,-,.,.,.
Cc1nc2ccccc2c(=O)n1/N=C/c1ccc([N+](=O)[O-])o1,56.9,-,-,-,-,-,-
CCOC(=O)CSc1nnc2n1C(C)(C)Cc1ccccc1-2,-,-,-,?,-,-,.
COc1ccccc1NS(=O)(=O)c1cc(NC(=O)c2cccs2)ccc1N1CCCC1,50.0,-,-,-,-,-,-
Cc1snc2sc(C(=O)c3ccc(Br)cc3)c(N)c12,-,-,-,-,-,-,.
Fc1ccccc1C1CC(c2ccco2)=Nc2ccccc2S1 (stereo unspecified),50.4,-,-,-,-,-,-
NS(=O)(=O)c1ccc(N/C=C\C(=O)c2ccc3ccccc3c2)cc1,50.3,-,-,-,-,-,43.8
O=C(NC(=S)Nc1ccc(N2CCOCC2)cc1)c1cccs1,-,-,-,-,-,-,.
Cc1ccc(C(=O)c2sc3nsc(C)c3c2N)cc1,50.0,-,-,-,-,-,44.5
COc1ccc(NC(=S)NC(=O)/C=C/c2ccco2)c(OC)c1,.,.,.,-,.,.,.
O=C1/C(=C/c2ccncc2)SC(=S)N1Nc1ccccc1,50.2,-,-,-,-,-,49.8
SMILES,Runt-CBFb FRET,Runt-SMMHC FRET,p97 ATPase inh,RanGTP-Imp inh,Tb hexokinase,Hck Nef HTS,Runt-CBFb TRFRET
O=C(O)C[C@@H]1C(=O)O[C@@H]2C(COC(=O)c3cc(O)c(O)c(O)c3)O[C@@H](OC(=O)c3cc(O)c(O)c(O)c3)[C@@H](OC(=O)c3cc(O)c(O)c4c3[C@H]1[C@H](O)C(=O)O4)[C@H]2OC(=O)c1cc(O)c(O)c(O)c1 (stereo partly specified),51,-,.,.,-,102,49
CCc1cccc(NC(=O)C2CCCN(c3ncnc4c3nc3n4CCCCC3)C2)c1 (stereo unspecified),.,.,.,-,.,.,.
CCOC(=O)C1CCN(c2nc3c(C)cccn3c(=O)c2/C=C(\C#N)S(=O)(=O)c2ccccc2)CC1,-,-,-,-,-,-,.
COc1ccc(CCN2CC(C(=O)NCCc3cn[nH]c3)CCC2=O)cc1 (stereo unspecified),.,.,.,-,.,.,.
CN1CCc2cccc3c2[C@@H]1Cc1ccc(O)c(O)c1-3,86.2,.,-,.,-,-,68.3
COc1ccc2nc(NC(=O)c3sc4nc(C)cc(C)c4c3N)sc2c1,64.8,-,-,-,-,-,-
CC(=O)Nc1ncc(Cc2ccc(Cl)cc2Cl)s1,-,-,-,-,-,-,.
O=C(CC1Sc2ccccc2NC1=O)OCc1cc(=O)oc2cc(O)ccc12 (stereo unspecified),62,.,-,?,-,-,49
CNCc1ccccc1Sc1cc(O)ccc1O,51.5,-,-,.,-,-,-
CCOC(=O)c1nnn2c1nc(SCC(C)=O)c1ccccc12,-,-,-,-,-,-,.
Cc1cc2c(c(=O)n1CCc1ccccc1)C(C(C)C)C(C#N)=C(N)O2 (stereo unspecified),-,-,-,-,-,-,.
O=C(CN(CC1CCCO1)C(=O)CNS(=O)(=O)c1ccc(F)cc1)NC1CCCC1 (stereo unspecified),.,.,.,-,.,.,.
Cc1ccc(/C=C/C(=O)N2CCN(c3ccc(F)cc3)CC2)o1,51,-,-,-,-,-,-
COc1ccc(C(=O)NCCS(=O)(=O)N2CCOCC2)cc1,.,.,.,-,.,.,.
CC(=O)c1ccc(C(=O)N2CCC(n3nccc3NC(=O)C3CC3)CC2)cc1,.,.,.,-,.,.,.
Cc1ccc(N(CC(=O)N/N=C/c2cc(C)n(-c3ccccc3)c2C)S(C)(=O)=O)c(C)c1,-,-,-,-,-,-,.
CC(C)S(=O)(=O)C1=NSC2=NC(=O)/C(=C\c3ccc(-c4cccc(C(=O)O)c4)o3)C(=N)N21,59.6,-,-,.,-,-,-
CCC1CCCCN1C(=O)CSc1nc(N)c(NC(=O)c2ccco2)c(=O)[nH]1 (stereo unspecified),63.1,-,-,-,-,-,-
COc1ccc(CNC(=O)C2CCCN(S(=O)(=O)c3c(C)n[nH]c3C)C2)cc1 (stereo unspecified),-,-,-,-,-,-,.
COc1ccc(S(=O)(=O)N(C(C)=O)c2ccc3oc(=O)sc3c2)cc1,67.0,58.2,-,-,-,-,-
Cc1ccc(C(=O)NC(=S)NNS(=O)(=O)c2ccc(C)cc2)cc1,-,-,-,-,-,-,.
CCSCCOC(=O)C1=C(C)NC2=C(C(=O)CCC2)C1c1coc2ccccc2c1=O (stereo unspecified),-,-,-,-,-,-,.
COc1ccc([N+](=O)[O-])cc1NC(=O)CSc1nc(C)cc(C)n1,57,-,-,-,-,-,-
CCOC(=O)c1c(/N=C/c2cc(C)ccc2O)sc2c1CCN(C)C2,50.0,60.1,-,56.3,-,-,-
Oc1ccc(O)c(Cc2nc3ccccc3[nH]2)c1,53.0,-,-,-,-,-,-
